Reference: PMC6469250 (Annals of Clinical and Translational Neurology, 2019)
Where two headings read alike, the source gives them in different places.

Tests used:
hLTP = settings: cited from earlier work
[1] = Pharmacokinetics in rats: total plasma and brain concentrations by LC-MS; format: in vivo; settings: oral gavage 50 mg/kg, rats (Fig. 6D)
5xFAD mice [2] = format: in vivo
Outline: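 Six-month-old 5xFAD and Wt littermates got 2400 ppm test compound or control diet for three months (n = 9/group). Frozen 20 μm sections were stained overnight at 4°C with anti-Iba-1, CD68 or CD11b (1:200), Alexa secondaries (1:700) and FSB (400 nmol/L) for plaques. KCa3.1 was detected with APC064 or P4997 (1:3000); microglial co-localisation used three images per mouse. Imaging and analysis were blinded.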

KCa3.1 [3] = settings: read-out: IC50 for KCa3.1 inhibition; cited from earlier work
5xFAD mice [4] = test: Memory tasks: novel object recognition and step-through passive avoidance; format: in vivo; settings: 5xFAD mice at 9 months of age; no significant memory deficits in 5xFAD/control diet mice
5xFAD mice [5] = test: hLTP in hippocampal slices from treated 5xFAD mice; format: in vivo; settings: senicapoc diet for three months; to the level of Wt mice (Fig. 8F and G)
Outline: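 5xFAD and Wt littermates aged six months were fed test compound-medicated (2400 ppm) or control diet for three months. Hippocampal slices then received high-frequency stimulation. The read-out was mean percent change in fEPSP slope from baseline, averaged 50–60 min after HFS, from 8–12 slices of 5–6 mice per group. Data are mean ± SE; two-way ANOVA with Bonferroni.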

[6] = cited from earlier work
[7] = cited from earlier work; remark: listed apart in the source
[8] = Pharmacokinetics in mice: total plasma and brain concentrations by LC-MS; format: in vivo; settings: male, C57BL/6J, mouse
KCa3.1 [9] = target: KCa3.1 (Mus musculus, UniProt O89109); test: Whole-cell patch-clamp on AβO-activated cultured primary microglia; format: cell-based; settings: AβO 100 nmol/L 24 h, senicapoc 1 μmol/L (Fig. 7A)
Chain of KCa3.1 (Mus musculus, UniProt O89109) (O89109 whole entry): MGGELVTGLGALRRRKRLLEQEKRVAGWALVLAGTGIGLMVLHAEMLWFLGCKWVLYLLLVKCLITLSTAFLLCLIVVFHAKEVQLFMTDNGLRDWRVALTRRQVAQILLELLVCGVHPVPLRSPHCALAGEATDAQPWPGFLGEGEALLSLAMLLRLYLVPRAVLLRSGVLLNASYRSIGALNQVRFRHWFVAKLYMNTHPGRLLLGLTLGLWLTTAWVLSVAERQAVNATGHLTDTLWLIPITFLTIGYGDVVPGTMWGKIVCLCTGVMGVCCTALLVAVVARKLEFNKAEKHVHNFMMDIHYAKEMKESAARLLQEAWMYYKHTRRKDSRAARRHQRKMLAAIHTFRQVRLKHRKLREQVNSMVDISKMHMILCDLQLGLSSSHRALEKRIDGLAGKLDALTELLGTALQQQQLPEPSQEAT
Outline: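 Whole-cell patch-clamp was done on cultured primary microglia after 24 h AβO (100 nmol/L) with test compound or vehicle. An aspartate-based internal solution was used. KCa3.1 conductance was taken from the slope of the TRAM-34-sensitive KCa current between −80 and −75 mV.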

primary microglia = test: AβO-induced proinflammatory activation of cultured primary microglia; format: cell-based, mouse
Outline: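 Primary microglia came from mixed glia cultures and were exposed to AβO (100 nmol/L) for 24 h with test compound or vehicle. For qPCR, RNA was kit-extracted and analysed by the 2‑ΔΔCt method with Actb as reference. For p38MAPK, cells were lysed in Triton/SDS buffer with protease and phosphatase inhibitors, then immunoblotted with anti-phospho-p38MAPK and anti-p38MAPK (1:1000).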

[10] = humans; cited from earlier work
5xFAD mice [11] = test: qPCR of acutely isolated microglia after three months of senicapoc diet; format: in vivo
Outline: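 Six-month-old 5xFAD and Wt littermates were fed 2400 ppm test compound or control diet ad lib for three months (n = 9/group). Microglia were acutely isolated with anti-CD11b magnetic beads. RNA was extracted, reverse-transcribed and pre-amplified. Pro-inflammatory and M2-like transcripts (Arg1, CD206, […], IGF-1) were quantified by 2‑ΔΔCt against Actb. Groups were compared by two-way ANOVA with Bonferroni.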

SMILES: CN(C)c1ccc(O)c2c1C[C@H]1C[C@H]3[C@H](N(C)C)C(O)=C(C(N)=O)C(=O)[C@@]3(O)C(O)=C1C2=O [minocycline]
- hLTP disruption by Aβ (hLTP): prevent the hLTP disruption

SMILES: NC(=O)C(c1ccccc1)(c1ccc(F)cc1)c1ccc(F)cc1 [senicapoc]
- oral availability [1]: roughly 60%
- number of microglia expressing KCa3.1 (5xFAD mice [2]; medicated diet for three months (Fig. 8B)): significantly reduced
- reduction of CD11b immunoreactivity (5xFAD mice [2]; medicated diet for three months, P < 0.001 (Fig. 8A)): 45%
- IC50 (KCa3.1 [3]): 11 nM
- cognitive benefit (5xFAD mice [4]): could not be demonstrated
- reduced induction of hLTP in 5xFAD mice (5xFAD mice [5]): rectified
- protein binding [6]: 95%
- hemolysis and hemoglobin levels ([7]; Phase-2 clinical trial): reduced hemolysis and increased hemoglobin levels
- primary clinical end-point: reduction in the rate of vaso-occlusive pain crisis ([7]; Phase-3): failed to achieve its primary clinical end‐point
- safety and tolerability in humans ([7]; Phase-3 clinical trial for sickle cell anemia): safe and well‐tolerated
- concentration at 1 h ([8]; brain, ip, 50 mg/kg): 43 ± 8 µM
- half-life ([8]; plasma): ~1 h
- AβO-induced microglial KCa3.1 currents (KCa3.1 [9]): block
- AβO-induced microglial proliferation (primary microglia; AβO 100 nmol/L 24 h, senicapoc 1 μmol/L if not otherwise indicated (Fig. 7B)): block
- AβO-induced production of NO (primary microglia; AβO 100 nmol/L 24 h, senicapoc 1 μmol/L if not otherwise indicated (Fig. 7E)): block
- AβO-induced expression of microglial activation mediators IL-1β, IL-6 and iNOS (primary microglia; AβO 100 nmol/L 24 h, senicapoc 1 μmol/L, qPCR (Fig. 7C)): block
- AβO-induced activation of p38MAPK (primary microglia; AβO 100 nmol/L, senicapoc 1 μmol/L, Western blotting (Fig. 7D)): block
- half-life [10]: ~ 7 day
- expressions of proinflammatory modulators IL-1β, TNF-α, IL-6, and iNOS (qPCR) (5xFAD mice [11]; medicated diet for three months (Fig. 8C)): significantly reduced
- markers typical of an M2-like phenotype (qPCR) (5xFAD mice [11]; medicated diet for three months (Fig. S5)): no changes
